Hits are enriched below; roughly 4.5% of the tested compounds scored in any of these assays.
GPR7 antagonist: human neuropeptides B/W receptor 1 antagonism; P48145; GPR7-expressing cells, fluorescence antagonist assay; inhibition, % at 4.4 µM; 290,000 compounds, 1.1% hits; in the data active = inhibition above about 16%, passing the limit was not always enough;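 also: cells stimulated with the agonist NPW; 0% = agonist with vehicle and 100% = vehicle without agonist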
CHO parental Ca: counter-screen: ATP calcium response change in parental CHO cells; parental CHO-K1, ATP-induced calcium, Fluo-8 fluorescence; inhibition, % at 5.6 µM; 330,000 compounds, 0.63% hits;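 active = inhibition above that plate's mean sample inhibition plus 3 SD, cut at about 26% in these data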;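 also: 0% = ATP-challenged DMSO wells and 100% = DMSO wells without ATP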
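Material – parental CHO cells · Reagent – ATP stimulus · Compound – single nominal dose of 5.6 µM per compound · Detection – Fluo-8 fluorescence · Read-out basis – percent inhibition of calcium signal · Controls – ATP-challenged DMSO wells low, unchallenged DMSO wells high · Repeats – no replicates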
TAAR1 agonist: human TAAR1 agonism; Q96RJ0; CHO RD-HGA16 TAAR1, Fluo-8 calcium fluorescence; vehicle wells 0%, saturating PEA agonist 100%; activation, % at 3 µM; 360,000 compounds, 0.99% hits;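 active = activation above the mean activation of all test compounds in the run plus 3 SD, cut at about 38% in these data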
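Benchmarks: low control DMSO, high control PEA (EC100); System: CHO RD-HGA16 cells carrying human TAAR1 plus Gα16; Detection: Fluo-8 fluorescence, 5 s baseline then 140 s kinetic read; Schedule: 17-24 h plating, Fluo-8 75 min 37 °C, 30 min RT; Read-out basis: % activation from peak over basal fluorescence ratio, DMSO-to-PEA scaled.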
OX1R antag-1: OX1R (human) antagonism | 330,000 compounds, 1.8% hits | O43613 | OX1R-expressing cells, FRET antagonist read-out | inhibition, % at 6.6 µM; in the data active = inhibition mostly above about 38%, no sharp cut-off; inactive = mostly below about 40%;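 also: 0% = agonist challenge alone and 100% = reference antagonist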
Target sequence (O43613 whole entry, looked up): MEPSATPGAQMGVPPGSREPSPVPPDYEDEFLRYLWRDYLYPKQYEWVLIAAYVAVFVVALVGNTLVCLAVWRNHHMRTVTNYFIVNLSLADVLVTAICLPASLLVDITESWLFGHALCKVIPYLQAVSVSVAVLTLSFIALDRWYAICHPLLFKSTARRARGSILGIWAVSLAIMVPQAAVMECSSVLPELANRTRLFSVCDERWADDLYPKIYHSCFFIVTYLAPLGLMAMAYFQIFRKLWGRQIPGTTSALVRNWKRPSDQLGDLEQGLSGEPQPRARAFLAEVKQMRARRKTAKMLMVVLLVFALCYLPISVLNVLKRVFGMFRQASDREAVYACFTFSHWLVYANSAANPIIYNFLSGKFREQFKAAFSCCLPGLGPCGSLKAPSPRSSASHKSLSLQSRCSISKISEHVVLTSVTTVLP
OX1R antag-2: blocks the human orexin 1 receptor; O43613; CHO/OX1R cells, Fluo-8 calcium fluorescence, orexin A; inhibition, % at 5 µM; 330,000 compounds, 0.43% hits; AID 434989;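 active = inhibition above its plate's threshold, mean inhibition of all tested compounds on the plate plus 3 SD, cut at about 37% in these data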;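 also: 0% = orexin A challenge wells and 100% = SB-334867-A antagonist wells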
TAAR1 antagonist: antagonists of human TAAR1; Q96RJ0; CHO RD-HGA16 TAAR1, Fluo-8 calcium fluorescence, antagonist; inhibition, % at 3 µM; 360,000 compounds, 1.5% hits; AID 624466;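 active = inhibition above a per-plate cutoff, the mean inhibition of test compounds on that plate plus 3 SD, cut at about 49% in these data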;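 also: 0% = DMSO plus EC80 beta-PEA response and 100% = DMSO alone without agonist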
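Test system: hTAAR1-expressing CHO RD-HGA16 cells, Gα16-coupled; Probe or stimulus: EC80 β-phenethylamine stimulus; Compound dosing: single nominal final test compound concentration of 3 µM; Timing: 140 s kinetic read after compound, 140 s after agonist; Signal: Fluo-8 calcium-sensitive fluorescence; Measure: % inhibition of agonist calcium response; Controls: DMSO and EC80 PEA controls.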
* marks the source's active call; other numbers are inactive results; · = not tested or not shown.

SMILES | GPR7 antagonist | CHO parental Ca | TAAR1 agonist | OX1R antag-1 | OX1R antag-2 | TAAR1 antagonist
COc1cccc(CNc2nc(NCc3ccccc3)nc3ccsc23)c1 | · | · | 49* | · | · | 96*
O=[N+]([O-])c1cccc(-c2nc(-c3ccccc3)c(-c3cccs3)[nH]2)c1 | 0 | -8 | 5 | 20 | -4 | 58*
Cc1cc(C(=O)CSc2nnc(N)s2)c(C)n1CCc1ccc(F)cc1 | -6 | -19 | 22 | 13 | -24 | -7
COc1cccc(CNC(=O)c2cc3c(cc2Cl)N2CCCCCC2=NS3(=O)=O)c1 | · | -15 | 1 | 23 | -25 | 4
COc1ccc(Cl)cc1C(=O)Nc1ccccc1N1CCN(C(=O)C(C)C)CC1 | 20* | -19 | 7 | 14 | -41 | 20
CCOC(=O)C1=CCN(S(=O)(=O)c2ccc(Br)cc2)C1c1cccc(Cl)c1 (stereo not drawn) | · | · | 1 | · | · | 5
Cc1cc(C)c(C)c(C(=O)CSc2nnc(-c3ccc4[nH]c(C)c(C)c4c3)o2)c1C | -8 | -5 | 6 | 13 | -23 | 69*
COc1ccccc1Cc1c(-c2ccccc2)nc2c3ccccc3ccn12 | · | · | 1 | · | · | -20
N#Cc1ccccc1NC(=O)CSc1nnc(-c2ccccc2O)n1-c1ccccc1 | -5 | -15 | 11 | 43* | 9 | 22
COC(=O)[C@]12C[C@H](CC(=O)NCc3cccs3)C(=O)N(Cc3ccc4c(c3)OCO4)C1=C[C@H](C(C)(C)C)O[C@@H]2C | · | · | 1 | · | · | -41
CC(=O)Nc1cccc(NC(=O)c2cccc3cccnc23)c1 | 6 | -15 | 3 | 71* | 14 | 10
CC(C=NN=C1C(=O)Nc2ccccc21)=Cc1ccccc1 | · | · | 4 | · | · | -13
O=C(NCCc1ccccn1)c1c(-c2ccccc2)sc2ccccc12 | · | -16 | 11 | 21 | -5 | 31
COc1ccccc1-c1nnc(-c2ccc(N3CCOCC3)cc2)o1 | 0 | -8 | 6 | 75* | -10 | 4
Cc1cc(C)cc(OCC(O)CN2CCC(CN3C(=O)c4cccc5cccc(c45)C3=O)CC2)c1 (stereo not drawn) | · | 17 | 39* | 18 | 1 | 0
Cc1[nH][nH]c(=O)c1N=Nc1ccc(S(N)(=O)=O)cc1 | · | -8 | 0 | 41* | 0 | -35
CC(C)Cn1c(N)c(C(=O)COC(=O)CCc2nc3ccccc3s2)c(=O)n(C)c1=O | 21 | 34* | 13 | 35 | 40 | 37
CC(C)Cn1c(N)c(C(=O)COC(=O)c2cc(S(=O)(=O)N3CCOCC3)ccc2Br)c(=O)n(C)c1=O | · | -12 | 21 | 9 | 8 | 54*
COC(=O)C1=C(C)N(Cc2cccc(C(F)(F)F)c2)C(=NCc2ccccc2C(F)(F)F)NC1c1ccc(Cl)cc1 (stereo not drawn) | · | · | 2 | · | · | -24
COc1cc2ccccc2cc1C(=O)Nc1ccccc1Cl | 2 | -17 | 3 | 1 | 19 | -3
Clc1ccc(-c2nnc(CSc3nnc(-c4cccs4)n3Cc3ccccc3)o2)cc1 | 20 | 23 | 1 | 47* | 4 | 17
CCC(CC)=NNc1ccc(S(N)(=O)=O)cc1[N+](=O)[O-] | 2 | 4 | -1 | 46* | -1 | -8
Cc1ccccc1S(=O)(=O)Cc1ccc(C(=O)N2CCN(c3cccc(C)c3C)CC2)o1 | 4 | -4 | 26 | 17 | 3 | 73*
CCC(CO)Oc1cc(NCc2ccc(C)cc2)c2ncn(C(C)C)c2c1 (stereo not drawn) | · | -28 | 6 | 16 | -32 | -5
CCCCn1c(N)c(N(CCC(C)C)C(=O)COC(=O)c2ccc([N+](=O)[O-])s2)c(=O)[nH]c1=O | · | -12 | 2 | 35* | -12 | -17
SMILES | GPR7 antagonist | CHO parental Ca | TAAR1 agonist | OX1R antag-1 | OX1R antag-2 | TAAR1 antagonist
Cc1ccc2cc3c(N)c(C(=O)N4CCOCC4)sc3nc2c1 | -16 | -18 | 7 | 34 | -32 | 8
Cc1noc(C)c1CSCC(=O)OCC(=O)N1CC(=O)Nc2ccccc21 | -14 | -3 | 14 | 19 | -21 | -11
Cc1cc(C)cc(N(CC(=O)NC2CCCC2)C(=O)CCC(=O)Nc2nc(C)cs2)c1 | 8 | -19 | 43* | 23 | -11 | -7
O=C(Nc1ccc(F)cc1)c1cc(-c2ccncc2)nc2c(Cl)cccc12 | -27 | -2 | 0 | 19 | -26 | -2
CC(C)CCOC(=O)C[N+](C)(C)CCOC1CC2CCC1(C)C2(C)C (stereo not drawn) | 19* | -13 | -1 | 5 | -25 | -5
Cn1nccc1C(=O)OCC(=O)Nc1cccc(Cl)c1 | · | -6 | 2 | 0 | -21 | -11
Cc1cc2c(c(=O)o1)[C@@]1(C(=O)N(C)c3ccc([N+](=O)[O-])cc31)C1=C(CCCC1=O)O2 | · | · | 1 | · | · | -5
COCC1CCCN(C(=O)c2ccc3nc(Cc4cccc(Cl)c4)oc3c2)C1 (stereo not drawn) | 21 | -17 | 0 | -1 | -14 | 20
O=[N+]([O-])c1c(Nc2ccccc2)ccc2nonc12 | -10 | 1 | 0 | 64* | -3 | -20
O=C(NCc1cccnc1)c1cccn2c(=O)c3sccc3nc12 | -7 | -19 | 9 | 61* | -37 | -6
CC(=O)[C@]1(O)Cc2c(O)c3c(c(O)c2[C@@H](O[C@H]2C[C@H](N)[C@H](O)[C@H](C)O2)C1)C(=O)c1ccccc1C3=O | · | 37* | · | 53 | 42* | ·
CCOC(=O)c1c(NC(=O)COC(=O)c2nc(Cl)ccc2Cl)sc(C(=O)N(C)C)c1C | · | -20 | 12 | 10 | -20 | 51*
C[C@@H]1CNCCN1c1ccc(N2CCS(=O)(=O)CC2)c(C#N)c1 | · | · | 0 | · | · | 2
COc1ccc(C(=O)Nc2nc(-c3ccccn3)cs2)cc1S(=O)(=O)N1CCOCC1 | · | -14 | 17 | 9 | -9 | 9
O=C(c1ccccc1Nc1ccc(SC(F)F)cc1)N1CCCCC1 | 9 | -16 | 2 | 10 | -30 | 9
COc1ccc(C(=O)C[n+]2ccc(-c3nnc4n3CCCCC4)cc2)cc1 | 9 | -13 | 4 | 44* | -9 | -16
C[C@@H]1CN(C(=O)OC(C)(C)C)CCN1c1ccc(Br)c(C#N)c1 | · | · | -2 | · | · | 34
c1ccc(Nc2ncnc3sc4c(c23)CCC4)cc1 | -6 | -15 | 23 | 7 | -21 | -13
CCOC(=O)c1c(S(=O)(=O)NCCc2ccccc2)c(C)n(C)c1C | 9 | -25 | 39* | 6 | -8 | -18
CSc1ccc(Cl)c(C(=O)NCCOc2cc(C(C)C)ccc2C)c1 | -2 | -1 | 5 | 20 | -22 | 49*
OC1c2cc(Cl)cc(Cl)c2N=C2CCCN21 (stereo not drawn) | · | · | 0 | · | · | 2
CCOc1cccc(-c2c(C(=O)N/N=C/c3ccco3)nnn2-c2nonc2N)c1 | -5 | -4 | · | 10 | -17 | ·
Cc1cc2occ(CC(=O)N(C)CC(=O)Nc3ccccc3Cl)c2cc1C | · | -25 | 0 | 54* | -18 | -49

Source: PubChem BioAssay
